# pIC50: −log10 of the molar value. Activity calls are given as the source filed them. The rule behind the calls is not given here.
# Experiments:
# [1] = molecular target: T1, Programmed cell death protein 1/Programmed cell death 1 ligand 1 (Homo sapiens, UniProt Q9NZQ7); experiment: Inhibition of human recombinant PD-1/PDL-1 interaction measured by HTRF assay; format: protein-complex assay
# [2] = molecular target: T1, Programmed cell death protein 1/Programmed cell death 1 ligand 1; experiment: Inhibition of PD-1/PDL-1 (unknown origin) binding; format: protein-complex assay
# HaCaT [3] = experiment: Cytotoxicity against human HaCaT cells assessed as reduction in cell viability at 10 uM for 48 hrs by CCK-8 assay; format: toxicity, cell-based
# Summary of the method: (§1)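 Cells were seeded at 1×10^4/well in triplicate and exposed to 0.1–100 μM compound with DMSO held at 0.02% in all wells. Untreated wells served as reference. After 24 or 48 h at 37 °C, 5% CO2, viability was read by CCK-8 at 450 nm (reference 600 nm). Results are percent survival versus untreated, mean ± SD of three independent experiments in triplicate.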
# HCC827 [4] = experiment: Immunomodulatory activity in human HCC827 cells expressing PD-L1 co-cultured stimulated PMBC cells assessed as morphological changes at 1 uM measured after 48 hrs by phase-contrast microscopy; format: functional, cell-based
# Summary of the method: (§2)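 PC9 or HCC827 cells (2×10^5/well, 24 h) were co-cultured with 2×10^6 PBMCs. Compound was added at 1 μM, and 1 h later PBMCs were stimulated with anti-CD3/anti-CD28 TransAct (1 μg/mL each). Controls were unstimulated PBMCs and untreated cancer cells. After 48 h, phase-contrast microscopy was used to look for junction disruption, nuclear swelling, vacuolization, cytosol shrinkage and membrane rupture.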
# HCC827 [5] = experiment: Immunomodulatory activity in human HCC827 cells expressing PD-L1 co-cultured stimulated PMBC cells assessed as induction of apoptosis at 1 uM for 48 hr by Annexin V-FITC and propidium iodide based flow cytometry; format: functional, cell-based
# Summary of the method: (§3)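 In the same PBMC/cancer-cell co-culture (1 μM compound for 1 h before TransAct anti-CD3/CD28 stimulation, 1 μg/mL each), cells were harvested after 48 h. They were stained with annexin V-FITC/PI and analysed by flow cytometry. Results are mean fraction of annexin V+ cells ± SD, three independent experiments.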
# PC-9 [6] = experiment: Immunomodulatory activity in human PC9 cells expressing PD-L1 co-cultured stimulated PMBC cells assessed as induction of apoptosis at 1 uM for 48 hr by Annexin V-FITC and propidium iodide based flow cytometry; format: functional, cell-based; summary of the method: as §3
# PC-9 [7] = experiment: Cytotoxicity against human PC-9 cells assessed as reduction in cell viability at 10 uM for 48 hrs by CCK-8 assay; format: toxicity, cell-based; conditions: pc-9, 48 h; summary of the method: as §1
# PC-9 [8] = experiment: Immunomodulatory activity in human PC9 cells expressing PD-L1 co-cultured stimulated PMBC cells assessed as reduction in cell viability at 1 uM for 48 hr by CCK8 assay; format: functional, cell-based
# Summary of the method: (§4)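 PC9 or HCC827 cells were co-cultured 48 h with PBMCs, treated with 1 μM compound and stimulated 1 h later with anti-CD3/anti-CD28 (1 μg/mL each). PBMCs were then removed by PBS washes and viability of the remaining cancer cells was read by CCK-8. Results are percent survival versus untreated, mean ± SD of three independent experiments in triplicate.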
# HCC827 [9] = experiment: Immunomodulatory activity in human HCC827 cells expressing PD-L1 co-cultured stimulated PMBC cells assessed as IFN-gamma release level at 1 uM measured after 48 hr by ELISA; format: functional, cell-based
# Summary of the method: (§5)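 Co-culture: PC9 or HCC827 cells (2×10^5/well) plus 2×10^6 PBMCs, 1 μM compound, then anti-CD3/anti-CD28 TransAct (1 μg/mL each) 1 h later. After 48 h, IFN-γ in the medium was measured by sandwich ELISA (450 nm). Values are mean ± SD of three independent experiments in triplicate; two-sided t-test.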
# HaCaT [10] = experiment: Cytotoxicity against human HaCaT cells assessed as reduction in cell viability at 100 uM for 48 hrs by CCK-8 assay; format: toxicity, cell-based; summary of the method: as §1
# PC-9 [11] = experiment: Cytotoxicity against human PC-9 cells assessed as reduction in cell viability at 10 uM for 24 hrs by CCK-8 assay; format: toxicity, cell-based; conditions: pc-9, 24 h; summary of the method: as §1
# HCC827 [12] = experiment: Cytotoxicity against human HCC827 cells assessed as reduction in cell viability at 100 uM for 48 hrs by CCK-8 assay; format: functional, cell-based; summary of the method: as §1
# PC-9 [13] = experiment: Immunomodulatory activity in human PC9 cells expressing PD-L1 co-cultured stimulated PMBC cells assessed as morphological changes at 1 uM measured after 48 hrs by phase-contrast microscopy; format: functional, cell-based; summary of the method: as §2
# [14] = Cytotoxicity against human PBMC cells assessed as reduction in cell viability at 10 uM for 24 hrs by CCK-8 assay; format: toxicity, cell-based; summary of the method: as §1
# [15] = Cytotoxicity against human PBMC cells assessed as reduction in cell viability at 10 uM for 48 hrs by CCK-8 assay; format: toxicity, cell-based; summary of the method: as §1
# PC-9 [16] = experiment: Immunomodulatory activity in human PC9 cells expressing PD-L1 assessed as morphological changes at 1 uM measured after 48 hrs by phase-contrast microscopy; format: functional, cell-based
# [17] = Cytotoxicity against human PBMC cells assessed as reduction in cell viability at 100 uM for 48 hrs by CCK-8 assay; format: toxicity, cell-based; summary of the method: as §1
# HCC827 [18] = experiment: Immunomodulatory activity in human HCC827 cells expressing PD-L1 assessed as morphological changes at 1 uM measured after 48 hrs by phase-contrast microscopy; format: functional, cell-based
# HaCaT [19] = experiment: Cytotoxicity against human HaCaT cells assessed as reduction in cell viability at 10 uM for 24 hrs by CCK-8 assay; format: toxicity, cell-based; summary of the method: as §1
# PC-9 [20] = experiment: Cytotoxicity against human PC-9 cells assessed as reduction in cell viability at 100 uM for 48 hrs by CCK-8 assay; format: toxicity, cell-based; conditions: pc-9, 48 h; summary of the method: as §1
# PC-9 [21] = experiment: Immunomodulatory activity in human PC9 cells expressing PD-L1 co-cultured stimulated PMBC cells assessed as IFN-gamma release level at 1 uM measured after 48 hr by ELISA; format: functional, cell-based; summary of the method: as §5
# HCC827 [22] = experiment: Cytotoxicity against human HCC827 cells assessed as reduction in cell viability at 10 uM for 24 hrs by CCK-8 assay; format: toxicity, cell-based; conditions: hcc827, 24 h; summary of the method: as §1
# HCC827 [23] = experiment: Cytotoxicity against human HCC827 cells assessed as reduction in cell viability at 10 uM for 48 hrs by CCK-8 assay; format: toxicity, cell-based; conditions: hcc827, 48 h; summary of the method: as §1
# HCC827 [24] = experiment: Cytotoxicity against human HCC827 cells assessed as reduction in cell viability at 100 uM for 24 hrs by CCK-8 assay; format: toxicity, cell-based; conditions: hcc827, 24 h; summary of the method: as §1
# [25] = Cytotoxicity against human PBMC cells assessed as reduction in cell viability at 100 uM for 24 hrs by CCK-8 assay; format: toxicity, cell-based; summary of the method: as §1
# HCC827 [26] = experiment: Immunomodulatory activity in human HCC827 cells expressing PD-L1 co-cultured stimulated PMBC cells assessed as reduction in cell viability at 1 uM for 48 hr by CCK8 assay; format: functional, cell-based; summary of the method: as §4
# HaCaT [27] = experiment: Cytotoxicity against human HaCaT cells assessed as reduction in cell viability at 100 uM for 24 hrs by CCK-8 assay; format: toxicity, cell-based; summary of the method: as §1
# PC-9 [28] = experiment: Cytotoxicity against human PC-9 cells assessed as reduction in cell viability at 100 uM for 24 hrs by CCK-8 assay; format: toxicity, cell-based; conditions: pc-9, 24 h; summary of the method: as §1
# [29] = molecular target: Programmed cell death 1 ligand 1 (Homo sapiens) (UniProt Q9NZQ7); conditions: dose 32.0 µM
# Programmed cell death 1 ligand 1 (Homo sapiens), sequence (Q9NZQ7 whole entry): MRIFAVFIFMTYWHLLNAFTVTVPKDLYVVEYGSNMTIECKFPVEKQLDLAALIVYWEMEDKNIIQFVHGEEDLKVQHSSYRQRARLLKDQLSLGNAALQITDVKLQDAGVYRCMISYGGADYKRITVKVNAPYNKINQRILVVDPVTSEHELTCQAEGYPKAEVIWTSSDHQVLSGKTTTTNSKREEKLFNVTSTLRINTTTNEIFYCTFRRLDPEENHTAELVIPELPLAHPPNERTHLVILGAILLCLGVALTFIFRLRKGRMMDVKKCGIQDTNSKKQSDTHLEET
# [30] = molecular target: Programmed cell death 1 ligand 1 (Homo sapiens) (UniProt Q9NZQ7); experiment: Binding affinity to human PD-L1 expressing on exosomes assessed as decrease in […] intensity at 0.5 mM by STD-NMR spectroscopy
# [31] = molecular target: Programmed cell death 1 ligand 1 (Homo sapiens) (UniProt Q9NZQ7); experiment: Binding affinity to human PD-L1 expressing on exosomes assessed as decrease in […] intensity at 0.5 mM by WL-NMR spectroscopy
# T1 sequence (Q15116 whole entry): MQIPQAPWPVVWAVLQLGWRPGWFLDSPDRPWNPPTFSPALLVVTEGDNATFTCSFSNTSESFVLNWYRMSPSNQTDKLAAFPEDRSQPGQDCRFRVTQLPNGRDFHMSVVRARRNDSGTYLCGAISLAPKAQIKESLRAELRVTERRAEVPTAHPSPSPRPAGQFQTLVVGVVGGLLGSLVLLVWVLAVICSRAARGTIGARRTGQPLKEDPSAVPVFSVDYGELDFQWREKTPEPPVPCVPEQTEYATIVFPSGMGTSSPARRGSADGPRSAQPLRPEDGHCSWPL
# T1 sequence (Q9NZQ7 whole entry): as the sequence (Q9NZQ7 whole entry) above
compound,measurement,setting,value
CC(=O)NCCNc1nc(OCc2cccc(C#N)c2)nc(OCc2cccc(-c3ccccc3)c2C)n1,pIC50,[1],< 5.30
COc1nc(NCCNC(C)=O)nc(OCc2cccc(-c3ccccc3)c2C)n1,pIC50,[1],5.81
Cc1c(COc2ccc(CN[C@H](CO)C(=O)O)c(OCc3cncc(C#N)c3)n2)cccc1-c1ccccc1,pIC50,[2],7.92
COc1cc(C(=O)N2CCC3C(c4ccccc4)=CC=CC32)ccc1CNCCO (configuration not stated),pIC50,[2],6.88
COc1nc(OCc2cccc(-c3ccccc3)c2C)ccc1CNCCNC(C)=O,Activity,HaCaT [3],Non-Toxic
same,Activity,HCC827 [4],Active
same,Activity,HCC827 [5],Active
same,Activity,PC-9 [6],Active
same,Activity,PC-9 [7],Non-Toxic
same,Activity,PC-9 [8],Active
same,Activity,HCC827 [9],Active
same,Activity,HaCaT [10],Toxic
same,Activity,PC-9 [11],Non-Toxic
same,Activity,HCC827 [12],Toxic
same,Activity,PC-9 [13],Active
same,Activity,[14],Non-Toxic
same,Activity,[15],Non-Toxic
same,Activity,PC-9 [16],inactive
same,Activity,[17],Toxic
same,Activity,HCC827 [18],inactive
same,Activity,HaCaT [19],Non-Toxic
same,Activity,PC-9 [20],Toxic
same,Activity,PC-9 [21],Active
same,Activity,HCC827 [22],Non-Toxic
same,Activity,HCC827 [23],Non-Toxic
same,Activity,HCC827 [24],Toxic
same,Activity,[25],Toxic
same,Activity,HCC827 [26],Active
same,Activity,HaCaT [27],Toxic
same,Activity,PC-9 [28],Toxic
same,Tm,[29],53 °C
CC(=O)NCCNc1nc(O)nc(OCc2cccc(-c3ccccc3)c2C)n1,pIC50,[1],< 5.30
Cc1c(COc2ncnc(N[C@@H](Cc3c[nH]cn3)C(=O)O)n2)cccc1-c1ccccc1,pIC50,[1],< 5.30
Cc1c(COc2ncnc(NCCS(N)(=O)=O)n2)cccc1-c1ccccc1,pIC50,[1],6.26
Cc1c(COc2ncnc(NCCNS(C)(=O)=O)n2)cccc1-c1ccccc1,pIC50,[1],6.62
Cc1c(COc2ccc(CNCCO)n3cnnc23)cccc1-c1ccc2c(c1)OCCO2,pIC50,[2],7.03
COC(=O)[C@H](Cc1c[nH]cn1)Nc1nc(OCc2cccc(C#N)c2)nc(OCc2cccc(-c3ccccc3)c2C)n1,pIC50,[1],< 5.30
Cc1c(COc2ccc(CN3CCCC[C@H]3C(=O)NCCN)c(OCc3cccc(C#N)c3)c2)cccc1-c1ccccc1,pIC50,[2],8.04
CC(=O)NCCCNc1ncnc(OCc2cccc(-c3ccccc3)c2C)n1,pIC50,[1],5.67
COC(=O)[C@H](Cc1c[nH]cn1)Nc1ncnc(OCc2cccc(-c3ccccc3)c2C)n1,Activity,[30],Active
same,Activity,[31],Active
O=C(O)[C@@H]1CCCCN1Cc1ccc(OCc2cccc(-c3ccccc3)c2Br)c(Br)c1,pIC50,[2],7.82
CC(=O)NCCNc1nc(C)nc(OCc2cccc(-c3ccccc3)c2C)n1,pIC50,[1],< 5.30
CC(C)(C)OC(=O)NCCNc1nc(OCc2ccccc2)nc(N2CCC[C@H]2C(=O)NCc2ccccc2)n1,pIC50,[1],< 5.30
Cc1c(COc2nc(N[C@@H](Cc3c[nH]cn3)C(=O)O)nc(OCc3cccc(C#N)c3)n2)cccc1-c1ccccc1,pIC50,[1],< 5.30
CC(=O)NCCNc1ncnc(OCc2cccc(-c3ccccc3)c2C)n1,Activity,HaCaT [3],Non-Toxic
same,Activity,HCC827 [4],Active
same,pIC50,[1],6.94
same,Activity,HCC827 [5],Active
same,Activity,PC-9 [6],Active
same,Activity,PC-9 [7],Non-Toxic
same,Activity,PC-9 [8],Active
same,Activity,HCC827 [9],Active
same,Activity,HaCaT [10],Toxic
same,Activity,PC-9 [11],Non-Toxic
same,Activity,HCC827 [12],Toxic
same,Activity,PC-9 [13],Active
same,Activity,[14],Non-Toxic
same,Activity,[15],Non-Toxic
same,Activity,PC-9 [16],inactive
same,Activity,[17],Toxic
same,Activity,HCC827 [18],inactive
same,Activity,HaCaT [19],Non-Toxic
same,Activity,PC-9 [20],Toxic
same,Activity,PC-9 [21],Active
same,Activity,HCC827 [22],Non-Toxic
same,Activity,HCC827 [23],Non-Toxic
same,Activity,HCC827 [24],Toxic
same,Activity,HCC827 [26],Active
same,Activity,HaCaT [27],Toxic
same,Activity,PC-9 [28],Toxic
same,Tm,[29],49 °C

# Source: ChEMBL document CHEMBL5038619, “Interfering with the Tumor-Immune Interface: Making Way for Triazine-Based Small Molecules as Novel PD-L1 Inhibitors” (J Med Chem, 2021)
